The source made the active and inactive calls. The calls are words filed in the database; no cut-off is given here.

Data set [1] has as its target T1, DNA ligase 1 (Homo sapiens, UniProt P18858). In words: Inhibition of human recombinant DNA ligase 1 at 100 uM by fluorescence energy transfer-based DNA joining assay relative to control. The gist of the method:
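Fluorescence energy transfer joining of a nicked DNA substrate (10 pmol) by purified recombinant hLigI (0.25 pmol), run in duplicate with or without 100 µM candidate inhibitor.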

The nature of data set [2]: Partition coefficient, log P of the compound. The class given is physicochemical. The conditions noted are these: octanol/water.
Data set [3] addresses T1, DNA ligase 1. The experiment in a line: Inhibition of human recombinant DNA ligase 1 in presence of 0.1% Triton X-100 by fluorescence energy transfer-based DNA joining assay relative to control.
Data set [4] has as its target T1, DNA ligase 1. In words: Inhibition of human recombinant DNA ligase 1 by radioactive gel-based ligation assay. The gist of the method: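 A 25-mer and a 5′-[32P]-labeled 18-mer were annealed to a complementary 44-mer to give a centrally nicked duplex. Labeled substrate (0.5 pmol) and hLigI (0.02 pmol) in ligation buffer were incubated with varying inhibitor concentrations for 30 min at 25 °C. Products were resolved on gels, and IC50 was derived from the concentration-dependence.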

The target in data set [5] is T1, DNA ligase 1. In words: Inhibition of human recombinant DNA ligase 1 using nicked DNA substrate by kinetic assay. An outline of the steps:
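Initial ligation rates were measured with hLigI (0.05 pmol) and fluorescent nicked DNA substrate (0.5–100 pmol) at various inhibitor concentrations. Ki came from Lineweaver–Burk double-reciprocal plots and curve fitting.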

Data set [6] can be described thus: Growth inhibition of human MCF10A cells at 50 uM by MTT assay relative to control. The note with it: MCF-10A. The class given is cell-based.
The subject of data set [7] is HCT-116. The experiment in a line: Growth inhibition of human HCT116 cells at 50 uM by MTT assay relative to control. The class given is functional, cell-based.
In data set [8] the test system is DNA. The experiment in a line: Inhibition of ethidium bromide binding to DNA at 100 uM.

T1 sequence (P18858 whole entry): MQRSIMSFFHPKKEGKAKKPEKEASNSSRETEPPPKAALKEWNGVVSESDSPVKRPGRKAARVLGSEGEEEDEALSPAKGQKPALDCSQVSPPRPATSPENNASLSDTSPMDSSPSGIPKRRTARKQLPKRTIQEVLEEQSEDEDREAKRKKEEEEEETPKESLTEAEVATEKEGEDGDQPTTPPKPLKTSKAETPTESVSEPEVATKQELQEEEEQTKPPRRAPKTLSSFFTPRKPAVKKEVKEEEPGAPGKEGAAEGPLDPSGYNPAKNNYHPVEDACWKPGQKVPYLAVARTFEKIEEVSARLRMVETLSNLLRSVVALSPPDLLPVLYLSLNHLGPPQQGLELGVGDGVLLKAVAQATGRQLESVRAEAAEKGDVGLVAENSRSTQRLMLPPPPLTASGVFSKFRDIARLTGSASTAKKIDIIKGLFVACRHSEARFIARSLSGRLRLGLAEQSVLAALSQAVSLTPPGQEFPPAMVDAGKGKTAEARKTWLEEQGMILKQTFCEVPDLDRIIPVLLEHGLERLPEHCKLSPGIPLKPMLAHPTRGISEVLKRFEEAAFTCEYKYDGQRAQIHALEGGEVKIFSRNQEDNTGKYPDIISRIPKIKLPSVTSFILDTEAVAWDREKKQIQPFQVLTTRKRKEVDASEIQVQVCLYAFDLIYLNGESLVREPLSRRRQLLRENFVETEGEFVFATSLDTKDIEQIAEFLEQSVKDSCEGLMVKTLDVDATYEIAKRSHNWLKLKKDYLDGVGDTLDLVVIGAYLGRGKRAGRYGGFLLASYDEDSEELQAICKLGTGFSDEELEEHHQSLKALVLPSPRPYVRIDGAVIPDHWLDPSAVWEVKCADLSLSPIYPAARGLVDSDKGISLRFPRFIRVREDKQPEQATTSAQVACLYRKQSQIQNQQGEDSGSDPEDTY

As for `O=C1Nc2c(C(=O)O)cccc2C1=O`, the inhibition in data set [1] is 59.3%. For the same molecule, the logP in data set [2] was determined as 0.24. For the same molecule, in data set [3], the result was Active. In addition, in data set [4], the IC50 stood at 4 µM. Further, the inhibitory constant (Ki) in data set [5] was 4 µM.
For `Cc1c(Br)cc(NCC(=O)N/N=C\c2cc([N+](=O)[O-])ccc2O)cc1Br`, in data set [1], the inhibition turned out to be 78.3%. For the same molecule, in data set [2], the log partition coefficient (logP) amounted to 4.91. The growth inhibition in data set [6] and in data set [7] was 70% each time. Besides, the half-inhibitory concentration (IC50) in data set [4] is 8 µM. Besides, the outcome in data set [8] was inactive.
As to `COc1ccc(-c2cnc3c(O)nc(O)nc3n2)cc1`, the inhibition in data set [1] was 52.5%; in data set [3] (concentration not given here) it was 39%. The molecule further yielded a logP in data set [2] of 1.78. The growth inhibition is 70% in data set [6] and 40% in data set [7]. The 50% inhibitory concentration (IC50) in data set [4] turned out to be 25 µM.
For `O=c1[nH]ncc(N/N=C\c2ccc(O)c([N+](=O)[O-])c2)c1Cl`, the inhibition in data set [1] is 59.8%. The logP in data set [2] came to 4.84. The growth inhibition in data set [6] is 70%; in data set [7] it was 40%. For the same molecule, the 50% inhibitory concentration (IC50) in data set [4] was determined as 12 µM. Further, the outcome in data set [8] was inactive.
On to `Cc1oc(C(=O)O)cc1CSCc1cc(C(=O)O)c(C)o1`, for which the inhibition in data set [1] is 91%. The same molecule had a logP in data set [2] of 1.87. Moreover, the outcome in data set [3] was Active. The IC50 in data set [4] was determined as 0.6 µM.
On the same counts, the results for `CSc1ccc(C(=O)O)s1` are 60.5%, 1.92, “Active” and 10 µM.
Turning to `NS(=O)(=O)c1ccc(CCNC(=O)CCS(=O)(=O)c2ccc(Br)cc2)cc1`, the inhibition in data set [1] is 53.4%. Moreover, the logP in data set [2] is 1.42. The outcome in data set [3] was Active. In addition, the half-inhibitory concentration (IC50) in data set [4] turned out to be 8 µM.
On to `O=C(c1ccc(O)cc1)c1ccccc1O`, for which, in data set [1], the inhibition turned out to be 50.7%. Also, in data set [2], the logP was 3.04. The result in data set [3] was Active. Further, the IC50 in data set [4] worked out at 25 µM.
For `O=C(O)CSc1cc(Cl)c2nonc2c1[N+](=O)[O-]`, the inhibition in data set [1] was 60.6%. The same molecule came in with a logP in data set [2] of 2.15. For the same molecule, the growth inhibition in data set [6] came to 40%. In data set [3], the result was Active. Further, in data set [4], the IC50 worked out at 13 µM.

The values are drawn from ChEMBL document CHEMBL1155879, “Identification and validation of human DNA ligase inhibitors using computer-aided drug design” (J Med Chem, 2008).
